Laboratory results reported in ChEMBL document CHEMBL1146227, “Metabolically labile cannabinoid esters: a 'soft drug' approach for the development of cannabinoid-based therapeutic drugs” (Bioorg Med Chem Lett, 2007).

Tests used:
[1] = target: Cannabinoid receptor 1 (Homo sapiens, UniProt P21554); test: Displacement of [3H]CP-55940 from human CB1 receptor
[2] = target: Cannabinoid receptor 2 (Homo sapiens, UniProt P34972); test: Displacement of [3H]CP-55940 from human CB2 receptor
How it was run: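 HEK cells transfected with human recombinant CB2 used for competition binding against [3H]CP-55,940 (Kd 0.31 nM) at 0.084 nM with increasing test compound concentrations; Ki derived from IC50 via Cheng-Prusoff equation; means of at least three separate experiments run in duplicate.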

Sequence of Cannabinoid receptor 1 (P21554 whole entry): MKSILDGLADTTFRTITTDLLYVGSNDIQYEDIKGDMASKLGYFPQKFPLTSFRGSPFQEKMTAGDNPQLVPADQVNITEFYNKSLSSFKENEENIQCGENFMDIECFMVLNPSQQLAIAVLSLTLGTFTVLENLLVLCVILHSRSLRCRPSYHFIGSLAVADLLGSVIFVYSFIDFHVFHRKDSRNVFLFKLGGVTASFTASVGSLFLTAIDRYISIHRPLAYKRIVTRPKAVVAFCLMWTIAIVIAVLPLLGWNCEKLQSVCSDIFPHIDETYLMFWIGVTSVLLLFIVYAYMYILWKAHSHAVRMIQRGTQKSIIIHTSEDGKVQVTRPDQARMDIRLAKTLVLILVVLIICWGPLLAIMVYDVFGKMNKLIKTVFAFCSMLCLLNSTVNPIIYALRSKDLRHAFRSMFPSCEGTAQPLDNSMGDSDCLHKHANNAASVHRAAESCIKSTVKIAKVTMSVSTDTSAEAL
Sequence of Cannabinoid receptor 2 (P34972 whole entry): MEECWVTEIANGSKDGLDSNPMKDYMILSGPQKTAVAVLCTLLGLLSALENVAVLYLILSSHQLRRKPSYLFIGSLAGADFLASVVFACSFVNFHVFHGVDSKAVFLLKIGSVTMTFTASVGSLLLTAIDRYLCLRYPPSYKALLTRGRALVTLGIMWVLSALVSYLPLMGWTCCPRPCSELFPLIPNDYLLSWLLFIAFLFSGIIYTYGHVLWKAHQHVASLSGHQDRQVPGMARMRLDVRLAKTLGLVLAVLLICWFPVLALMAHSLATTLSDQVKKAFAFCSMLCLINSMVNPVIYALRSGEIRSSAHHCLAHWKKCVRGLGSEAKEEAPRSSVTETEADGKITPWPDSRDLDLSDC

Row | SMILES | Ki [1] | Ki [2]
1 | CCCCOC(=O)c1cc(O)c(-c2cc(C)cc(C)c2)c(O)c1 | 2.6 µM | > 3.2 µM
2 | COC(=O)c1cc(O)c(-c2cc(C)cc(C)c2)c(O)c1 | > 10 µM | > 4.5 µM
3 | COC(=O)c1cc(O)c(-c2cc(C)cc(C)c2)c(OC)c1 | > 10 µM | > 6.4 µM
4 | Cc1cc(C)cc(-c2c(O)cc(C(=O)O)cc2O)c1 | > 10 µM | > 10 µM
5 | COc1cc(C(=O)O)cc(OC)c1-c1cc(C)cc(C)c1 | > 10 µM | > 10 µM
6 | CCCCCOC(=O)c1cc(O)c(-c2cc(C)cc(C)c2)c(O)c1 | 2 µM | > 1.1 µM
7 | CCCCCOC(=O)c1cc(O)c(-c2ccccc2)c(O)c1 | > 10 µM | > 4 µM
8 | COc1cc(C(=O)O)cc(O)c1-c1cc(C)cc(C)c1 | > 10 µM | > 10 µM
9 | CCCCCOC(=O)c1cc(OC)c(-c2cc(C)cc(C)c2)c(OC)c1 | > 10 µM | > 10 µM
10 | CCCCCOC(=O)c1cc(O)c(-c2cc(C)cc(C)c2)c(OC)c1 | 1.4 µM | 0.27 µM
